Test results taken from ChEMBL document CHEMBL1255300, “Pharmacodynamics of the antibacterial effect and emergence of resistance to tomopenem, formerly RO4908463/CS-023, in an in vitro pharmacokinetic model of Staphylococcus aureus infection” (Antimicrob Agents Chemother, 2008).
Values after ≈ are worked out from the molar mass of the structure shown.

Tests used:
Staphylococcus aureus [1] = experiment: Antibacterial activity against methicillin-sensitive Staphylococcus aureus 5956 infected in in vitro pharmacokinetic model assessed as reduction in viable count at 1500 mg, iv every 8 hrs measured after 12 hrs using 10^6 CFU/ml inoculum; assay type: functional
Staphylococcus aureus [2] = experiment: Antibacterial activity against methicillin-resistant Staphylococcus aureus 33921 infected in in vitro pharmacokinetic model assessed as reduction in viable count at 1500 mg, iv every 8 hrs measured after 12 hrs using 10^6 CFU/ml inoculum; assay type: functional
Procedure, shortened: (§1)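 Single-compartment dilutional in vitro PK model, 10% Mueller-Hinton broth, 37°C, stirred, dilution 132 ml/h. […] Inoculum 10^6 CFU/ml (added 45 min pre-dose) or 10^8 CFU/ml (run overnight). Viable counts by spiral plating, beta-lactamase neutralization, detection limit 10^2 CFU/ml. At least triplicate.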

Staphylococcus aureus [3] = experiment: T>MIC for 3-log drop in count in methicillin-resistant Staphylococcus aureus 33829 in in vitro pharmacokinetic model after 24 hrs using 10^6 CFU/ml inoculum; assay type: functional
Staphylococcus aureus [4] = experiment: Antibacterial activity against methicillin-resistant Staphylococcus aureus 33827 in in vitro pharmacokinetic model assessed as viable count at 6 times of MIC; assay type: functional
Procedure, shortened: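 Population analysis before drug exposure (time 0). Model samples were plated on nutrient agar without drug and with tomopenem at 2×, 4× and 6× MIC (10% MHB MIC), and growth was recorded as log CFU/ml. Detection limit 2 log10.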

Staphylococcus aureus [5] = experiment: T>MIC for static effect in methicillin-resistant Staphylococcus aureus 33829 in in vitro pharmacokinetic model after 24 hrs using 10^6 CFU/ml inoculum; assay type: functional
Staphylococcus aureus [6] = experiment: AUBKC (0 to 48 hrs) in methicillin-sensitive Staphylococcus aureus 5956 infected in in vitro pharmacokinetic model at 1500 mg, iv every 8 hrs using 10^6 CFU/ml inoculum; assay type: functional
Procedure, shortened: (§2)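 Single-compartment dilutional in vitro PK model at 37°C in 10% Mueller-Hinton broth, stirred, flow 132 ml/h. […] Inoculum 10^6 CFU/ml added 45 min before dosing, or 10^8 CFU/ml run overnight. Viable counts with β-lactamase neutralisation. AUBKC by log-linear trapezoidal rule, at least triplicate.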

Serum = experiment: Drug level in human serum at 700 mg; assay type: ADME, cell-free
Staphylococcus aureus [7] = experiment: Antibacterial activity against methicillin-resistant Staphylococcus aureus 33820 infected in in vitro pharmacokinetic model assessed as reduction in viable count at 1500 mg, iv every 8 hrs measured after 36 hrs using 10^6 CFU/ml inoculum; assay type: functional
Procedure, shortened: (§3)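 Single-compartment dilutional in vitro PK model, 37°C, stirred, in 10% Mueller-Hinton broth. […] Inoculum 10^6 CFU/ml from a 24-h plate culture was added 45 min before dosing. Viable counts by spiral plating on nutrient agar with β-lactamase neutralization. Log change was taken from time 0; detection limit 10^2 CFU/ml; at least triplicate.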

Staphylococcus aureus [8] = experiment: Antibacterial activity against methicillin-resistant Staphylococcus aureus 33815 by 10% MH broth method; assay type: functional
Procedure, shortened: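 Broth dilution MIC per CLSI but in 10% Mueller-Hinton broth, using nondoubling dilutions.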

Staphylococcus aureus [9] = experiment: T>MIC in methicillin-resistant Staphylococcus aureus 33815 infected in vitro pharmacokinetic model at 1500 mg, iv every 8 hrs; assay type: functional
Staphylococcus aureus [10] = experiment: Antibacterial activity against methicillin-resistant Staphylococcus aureus 33815 by broth dilution method; assay type: functional
Procedure, shortened: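 Standard CLSI broth dilution MIC.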

Staphylococcus aureus [11] = experiment: T>MIC for 1-log drop in count in methicillin-resistant Staphylococcus aureus 33827 in in vitro pharmacokinetic model after 24 hrs using 10^6 CFU/ml inoculum; assay type: functional
Staphylococcus aureus [12] = experiment: Antibacterial activity against methicillin-resistant Staphylococcus aureus 33827 infected in in vitro pharmacokinetic model assessed as time required to 99% killing at 1500 mg, iv every 8 hrs using 10^8 CFU/ml inoculum; assay type: functional; procedure, shortened: as §1
Staphylococcus aureus [13] = experiment: AUBKC (0 to 24 hrs) in methicillin-resistant Staphylococcus aureus 33820 infected in in vitro pharmacokinetic model at 750 mg, iv every 8 hrs using 10^6 CFU/ml inoculum; assay type: functional; procedure, shortened: as §2
Staphylococcus aureus [14] = experiment: Antibacterial activity against methicillin-sensitive Staphylococcus aureus 5956 infected in in vitro pharmacokinetic model assessed as reduction in viable count at 750 mg, iv every 8 hrs measured after 48 hrs using 10^6 CFU/ml inoculum; assay type: functional
Staphylococcus aureus [15] = experiment: T>MIC for 2-log drop in count in methicillin-resistant Staphylococcus aureus 33922 in in vitro pharmacokinetic model after 24 hrs using 10^8 CFU/ml inoculum; assay type: functional
Staphylococcus aureus [16] = experiment: AUBKC (0 to 24 hrs) in methicillin-resistant Staphylococcus aureus 33922 infected in in vitro pharmacokinetic model at 1500 mg, iv every 8 hrs using 10^8 CFU/ml inoculum; assay type: functional; procedure, shortened: as §2
Staphylococcus aureus [17] = experiment: Antibacterial activity against methicillin-resistant Staphylococcus aureus 33921 infected in in vitro pharmacokinetic model assessed as reduction in viable count at 1500 mg, iv every 8 hrs measured after 48 hrs using 10^6 CFU/ml inoculum; assay type: functional; procedure, shortened: as §1
Staphylococcus aureus [18] = experiment: Antibacterial activity against methicillin-resistant Staphylococcus aureus 33827 infected in in vitro pharmacokinetic model assessed as reduction in viable count at 1500 mg, iv every 8 hrs measured after 48 hrs using 10^8 CFU/ml inoculum; assay type: functional; procedure, shortened: as §1
Staphylococcus aureus [19] = experiment: Antibacterial activity against methicillin-resistant Staphylococcus aureus 33820 infected in in vitro pharmacokinetic model assessed as reduction in viable count at 1500 mg, iv every 8 hrs measured after 48 hrs using 10^6 CFU/ml inoculum; assay type: functional; procedure, shortened: as §3
Staphylococcus aureus [20] = experiment: T>MIC for 3-log drop in count in methicillin-resistant Staphylococcus aureus 33815 in in vitro pharmacokinetic model after 24 hrs using 10^6 CFU/ml inoculum; assay type: functional
Staphylococcus aureus [21] = experiment: Antibacterial activity against methicillin-resistant Staphylococcus aureus 33829 infected in in vitro pharmacokinetic model assessed as time required to 99.9% killing at 1500 mg, iv every 8 hrs using 10^6 CFU/ml inoculum; assay type: functional; procedure, shortened: as §1
Staphylococcus aureus [22] = experiment: Antibacterial activity against methicillin-resistant Staphylococcus aureus 33921 infected in in vitro pharmacokinetic model assessed as reduction in viable count at 1500 mg, iv every 8 hrs measured after 36 hrs using 10^6 CFU/ml inoculum; assay type: functional; procedure, shortened: as §1
Staphylococcus aureus [23] = experiment: Antibacterial activity against methicillin-resistant Staphylococcus aureus 33815 infected in in vitro pharmacokinetic model assessed as reduction in viable count at 750 mg, iv every 8 hrs measured after 36 hrs using 10^8 CFU/ml inoculum; assay type: functional
Procedure, shortened: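 PK model at 37°C in 10% MHB. […] A 0.5 McFarland suspension (1 ml) was added and the model run overnight to reach 10^8 CFU/ml before dosing. Counts were spiral-plated on nutrient agar with β-lactamase. Change in log CFU/ml was measured from time 0; at least triplicate.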

Staphylococcus aureus [24] = experiment: AUBKC (0 to 48 hrs) in methicillin-resistant Staphylococcus aureus 33815 infected in in vitro pharmacokinetic model at 1500 mg, iv every 8 hrs using 10^8 CFU/ml inoculum; assay type: functional; procedure, shortened: as §2
Staphylococcus aureus [25] = experiment: AUBKC (0 to 24 hrs) in methicillin-resistant Staphylococcus aureus 33827 infected in in vitro pharmacokinetic model at 750 mg, iv every 8 hrs using 10^6 CFU/ml inoculum; assay type: functional; procedure, shortened: as §2
Staphylococcus aureus [26] = experiment: T>MIC for static effect in methicillin-resistant Staphylococcus aureus 33820 in in vitro pharmacokinetic model after 24 hrs using 10^6 CFU/ml inoculum; assay type: functional

## C[C@@H](O)[C@H]1C(=O)N2C(C(=O)O)=C(S[C@H]3C[C@@H](C(=O)N4CC[C@H](NC(=O)CNC(=N)N)C4)N(C)C3)[C@H](C)[C@H]12 [TOMOPENEM]
Staphylococcus aureus [1]
  log10CFU/ml: 4.4
Staphylococcus aureus [2]
  log10CFU/ml: 3
Staphylococcus aureus [3]
  fT>MIC: 21.5%
Staphylococcus aureus [4]
  log10CFU/ml: <2
Staphylococcus aureus [5]
  fT>MIC: 12.1%
Staphylococcus aureus [6]
  AUBC: 22.7 log10CFU/ml.hr
Serum
  Drug uptake: 44 mg/L
Staphylococcus aureus [7]
  log10CFU/ml: 3.8
Staphylococcus aureus [8]
  MIC: 6 µg/mL (≈ 11.2 µM)
Staphylococcus aureus [9]
  fT>MIC: 98%
Staphylococcus aureus [10]
  MIC: 16 µg/mL (≈ 29.8 µM)
Staphylococcus aureus [11]
  fT>MIC: 24.4%
Staphylococcus aureus [12]
  Time: 12 h
Staphylococcus aureus [13]
  AUBC: 28.6 log10CFU/ml.hr
Staphylococcus aureus [14]
  log10CFU/ml: 4.5
Staphylococcus aureus [15]
  fT>MIC: 4.7%
Staphylococcus aureus [16]
  AUBC: 100.1 log10CFU/ml.hr
Staphylococcus aureus [17]
  log10CFU/ml: 3.7
Staphylococcus aureus [18]
  log10CFU/ml: 5.9
Staphylococcus aureus [19]
  log10CFU/ml: 4.2
Staphylococcus aureus [20]
  fT>MIC: 17.1%
Staphylococcus aureus [21]
  Time: 12 h
Staphylococcus aureus [22]
  log10CFU/ml: 4.2
Staphylococcus aureus [23]
  log10CFU/ml: 5.5
Staphylococcus aureus [24]
  AUBC: 152.6 log10CFU/ml.hr
Staphylococcus aureus [25]
  AUBC: 27.4 log10CFU/ml.hr
Staphylococcus aureus [26]
  fT>MIC: 5.9%
